This is a sample that favours compounds with a hit; in the whole collection about 3.9% have one here.
SR-BI DiI inh = blocks mouse SR-BI lipid uptake from DiI-HDL | ldlA[mSR-BI] CHO cells, DiI-HDL uptake fluorescence, 3 h | inhibition, % at 12.5 µM | 320,000 compounds, 0.96% hits | AID 488896;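 active means mean replicate inhibition of at least 70% and a set share of replicates each scoring 70 or more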
Target sequence (Q61009 whole entry, looked up): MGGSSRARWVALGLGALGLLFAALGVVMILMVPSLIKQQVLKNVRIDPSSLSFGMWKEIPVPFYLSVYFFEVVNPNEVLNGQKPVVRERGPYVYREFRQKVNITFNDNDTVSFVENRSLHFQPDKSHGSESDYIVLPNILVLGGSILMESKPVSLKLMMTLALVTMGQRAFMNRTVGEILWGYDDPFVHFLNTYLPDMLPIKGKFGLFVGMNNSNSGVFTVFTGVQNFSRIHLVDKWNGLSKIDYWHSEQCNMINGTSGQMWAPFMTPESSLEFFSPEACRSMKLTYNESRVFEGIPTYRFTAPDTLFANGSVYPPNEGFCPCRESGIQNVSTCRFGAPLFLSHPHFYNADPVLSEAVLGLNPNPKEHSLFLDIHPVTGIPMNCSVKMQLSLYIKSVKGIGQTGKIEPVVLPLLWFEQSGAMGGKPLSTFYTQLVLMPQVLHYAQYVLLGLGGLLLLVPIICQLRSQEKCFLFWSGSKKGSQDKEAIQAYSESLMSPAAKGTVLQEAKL
HIF act = HIF pathway transcriptional activation; 300,000 compounds, 0.32% hits; U2OS HRE-luciferase reporter, luminescence; normalized: DMSO 0%, desferrioxamine 100%; activation, % at 7.5 µM (by protocol); AID 1910;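 active means mean activation of at least 10% of the iron chelator positive control signal, with at least half of replicates also reaching 10%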
SR-BI uptake up = activators of SR-BI mediated HDL lipid uptake. AID 504775. activation, % at 12.5 µM. 320,000 compounds, 0.096% hits. CHO ldlA[mSR-BI] cells, DiI-HDL uptake fluorescence, 3 h; 100 = double the neutral-control signal;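 active means mean replicate activation of at least 60% and every replicate at or above 60%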
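Assay system: CHO ldlA[mSR-BI] cells, LDL receptor-null, SR-BI overexpressing; medium: Ham's F12 with 0.5% BSA, HEPES 25 mM, pH 7.4; also added: DiI-HDL 10 µg/mL; timing: 3 h uptake period with compound, 37 °C; signal: DiI fluorescence, bottom read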
ABCB6 inh 2 = human ABCB6 transporter inhibition; Q9NP58; 360,000 compounds, 0.19% hits; AID 602162; K562-ABCB6 porphyrin accumulation, flow cytometry, 1 h; stronger effect = lower value; fluorescence ratio to DMSO, % at 10 µM;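 active means fluorescence ratio to DMSO below 75%, the collection mean minus 3 SD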;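 further: signal is porphyrin accumulated inside mitochondria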
GAA850 FXN act = activators of GAA850 frataxin (FXN) promoter; HEK293 lucGAA850 FXN promoter luciferase reporter, 24 h; percent of 10 µM SAHA response; activation, % at 6 µM; 360,000 compounds, 0.56% hits;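 active means activation above the average of all compounds screened plus 3 SD, cutoff fixed separately per campaign, cut at about 7.5% in these data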
AHR act = activators of human aryl hydrocarbon receptor; AID 2796; activation, % at 5 µM; 320,000 compounds, 2.5% hits; AHR-responsive luciferase reporter cells, luminescence; in the data active means activation above about 47%
AHR act confirm = confirmation of human aryl hydrocarbon receptor activators. shares compounds with AHR act. human cells, AHR-responsive luciferase reporter, luminescence. activation, % at 9 µM. 2,300 compounds, 87% hits; in the data active means activation above about 49%;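 further: HepG2 hepatoma cells carrying a DRE-driven firefly luciferase reporter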
PXR counter = activates human PXR in AHR activator counter-screen; activation, % at 11.6 µM; 2,300 compounds, 88% hits; cell-based PXR reporter, luciferase luminescence; shares compounds with AHR act; in the data active means activation above about 11%;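 further: human hepatoma DPX-2 cells expressing full-length human PXR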
DiI quench = counter-screen for SR-BI lipid transfer inhibitors: DiI fluorescence quenchers. 470 compounds, 20% hits. shares compounds with SR-BI DiI inh. AC50, µM (top dose mostly 35 µM). cell-free DiI-HDL fluorescence quenching, 30 min;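 active means quenching, a falling signal, with AC50 below a set limit tied to the top valid dose, actives reach about 32 µM in these data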
GAA30 counter = activates GAA30 frataxin promoter, counter-screen for GAA850 activators; shares compounds with GAA850 FXN act; 1,900 compounds, 66% hits; activation, % at 6 µM; HEK293 lucGAA30 FXN promoter luciferase, 24 h; DMSO = 0%, 5 µM ipriflavone = 100%;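 active means mean activation above the mean of solvent-only control wells plus 3 SD, cut at about 22% in these data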;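 further: counterscreen of GAA850 promoter hits where activity marks nonselective or luminescence artifacts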
GAA850 confirm = confirmation of GAA850 frataxin (FXN) promoter activators; activation, % at 6 µM; HEK293 lucGAA850 FXN promoter luciferase reporter, 24 h; 100% = activation by SAHA; 1,900 compounds, 86% hits; shares compounds with GAA850 FXN act;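 active means mean activation above a set limit taken from the primary screen, cut at about 8% in these data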
Each line names hits and unclear results; the compound was inactive in the other large screens (follow-up assays come after a bar, where shown).

Clc1ccc(-c2cn3cc(Br)ccc3n2)cc1Cl	GAA850 FXN act 8.2, AHR act 90.5 | AHR act confirm 136.6 | PXR counter 15.8 | GAA30 counter 70.8 | GAA850 confirm 21.8
COc1ccc(-c2cc(C(=O)O)[nH]n2)cc1OC	none (no result: SR-BI DiI inh, SR-BI uptake up)
COc1ccc(NC(=O)c2cccc3c2C(=O)c2ccc(-c4ccc(F)cc4OCc4ccccc4)cc2S3(=O)=O)cc1	none (no result: HIF act)
C/C=C/COC(=O)c1[nH]c2c(c1C)C(=O)CC(c1ccco1)C2 (centres undefined)	SR-BI DiI inh 77.8, AHR act 115.9 | AHR act confirm inactive | PXR counter 196.5 | DiI quench inactive
Cc1nc(N)sc1-c1nnc(SCC(=O)Nc2nccs2)n1C	none
O=C(Nc1ccc([N+](=O)[O-])cc1)N1CCc2ccccc2C1	none
Cc1ccc(C)c(NC(=S)c2ccccn2)c1	GAA850 FXN act 13.4, AHR act 117.8 | AHR act confirm 105.5 | PXR counter 25.9 | GAA30 counter 78.0 | GAA850 confirm 28.1
CCc1ccc2oc(-c3cc(N)cc(C)c3O)nc2c1	GAA850 FXN act 7.7, AHR act 114.4 (no result: HIF act) | AHR act confirm 117.2 | PXR counter 12.1 | GAA30 counter 81.5 | GAA850 confirm 39.9
COCCn1c(SCC(=O)Nc2ccccc2OC)nc2c([nH]c3ccccc32)c1=O	GAA850 FXN act 8.0, AHR act 84.7 | AHR act confirm 83.5 | PXR counter 178.6 | GAA30 counter inactive | GAA850 confirm 7.9
CCCNC(=S)N1CCN(C)CC1	none
O=C(NCCCn1ccnc1)c1cc(-c2cccs2)on1	HIF act 38.2, GAA850 FXN act 41.4, AHR act 142.6 | AHR act confirm 457.6 | PXR counter 46.1 | GAA30 counter 158.6 | GAA850 confirm 114.3
COc1ccc(OC)c(-c2cc(C(=O)NCCCn3ccnc3)no2)c1	none
Cc1ccc(CNc2nc(N)c([N+](=O)[O-])c(NCCO)n2)cc1	none
O=C(Nc1cccc(-c2cn3c(n2)SCC3)c1)c1ccc2ccccc2n1	SR-BI DiI inh 76.3, AHR act 93.7 | AHR act confirm 54.2 | PXR counter 39.0 | DiI quench inactive
N#CC1=C(N)SC(N)=C(C#N)C1c1cccc(Oc2ccccc2)c1	none
N#Cc1cccc(NC(=O)COC(=O)c2ccc3c(=O)n4c(nc3c2)CCC4)c1	none (no result: SR-BI DiI inh, SR-BI uptake up, ABCB6 inh 2, GAA850 FXN act)
Cc1cc(Br)ccc1NC(=O)CN(C)C(=O)c1cc([N+](=O)[O-])ccc1N1CCOCC1	AHR act 92.0 | AHR act confirm 84.0 | PXR counter 53.0
COc1ccc(Nc2nccc(-c3cccc(N)c3)n2)cc1	GAA850 FXN act 13.1, AHR act 132.2 | AHR act confirm 54.5 | PXR counter 30.4 | GAA30 counter 130.5 | GAA850 confirm 100.4
Cc1ccc2nc(N/N=C/c3ccco3)cc(C)c2c1	GAA850 FXN act 8.2, AHR act 121.2 | AHR act confirm 176.8 | PXR counter 23.4 | GAA30 counter 103.8 | GAA850 confirm 43.9
Cc1cccc(C(=O)NCc2ccco2)c1	none
COc1ccccc1Nc1nc(NCc2ccco2)nc(N)c1[N+](=O)[O-]	none (no result: SR-BI DiI inh, SR-BI uptake up)
COc1ccc(Nc2nc3cc(C)ccc3cc2C#N)cc1	AHR act 108 | AHR act confirm 94 | PXR counter 15
CCOC(=O)C1CCCN(Cc2ccccc2Cl)C1 (centres undefined)	none
Cn1c(-c2ccc(Br)o2)nc2cc(Br)ccc21	AHR act 116 (no result: HIF act) | AHR act confirm 125 | PXR counter 20
Cc1[nH]c2ccccc2c1C(=O)/C=C/c1ccccc1Cl	GAA850 FXN act 7.7, AHR act 147.1 | AHR act confirm 122.9 | PXR counter 71.7 | GAA30 counter 117.4 | GAA850 confirm 43.6
Oc1c(-c2cc(-c3ccco3)[nH]n2)ccc2ccccc12	AHR act 116 | AHR act confirm 149 | PXR counter 13
Cc1cc2c([nH]c3ccccc32)c2c1OC(C)(C)C=C2	GAA850 FXN act 8.2, AHR act 101.7 | AHR act confirm 119.4 | PXR counter 72.3 | GAA30 counter 123.5 | GAA850 confirm 46.2
CC(C)Cn1c(=O)c(C(=O)Nc2cnccn2)c(O)c2ccccc21	none
Cn1c(=O)[nH]c(=O)c2c1nc(OC(=O)c1ccccc1)n2CC(O)COc1ccccc1 (centres undefined)	none
Cc1ccc(Sc2nc(-c3ccccc3)nnc2C(F)(F)F)cc1	SR-BI DiI inh inconclusive | DiI quench inactive
Cn1/c(=N\NC(=O)c2ccccc2Cl)sc2ccccc21	GAA850 FXN act 8.1, AHR act 136.1 | AHR act confirm 126.1 | PXR counter 53.3 | GAA30 counter 103.6 | GAA850 confirm 26.9
CCOc1cc(C(c2c(C)[nH][nH]c2=O)c2c(C)[nH][nH]c2=O)ccc1OCc1ccc([N+](=O)[O-])cc1	none
Fc1ccccc1Nc1nc2ccccc2n2nnnc12	GAA850 FXN act 8.2, AHR act 96.2 | AHR act confirm 73.6 | PXR counter 11.0 | GAA30 counter 105.7 | GAA850 confirm 42.0
Fc1ccc(-c2cnn3c(-c4ccncc4)ccnc23)cc1	GAA850 FXN act 8.6, AHR act 134.6 | AHR act confirm inactive | PXR counter 26.5 | GAA30 counter 96.4 | GAA850 confirm 29.6
C=CCNc1sc(C(=O)c2ccccc2)c(N)c1-c1nc2ccccc2s1	SR-BI DiI inh 90.9, GAA850 FXN act 8.0, AHR act 131.9 | AHR act confirm 89.7 | PXR counter 43.5 | GAA30 counter inactive | GAA850 confirm 10.7
CCCc1nc2c(C)cc(Br)cn2c1Cc1ccc(C)cc1	none (no result: SR-BI DiI inh, HIF act, SR-BI uptake up, GAA850 FXN act, AHR act)
O=C(Cc1ccccc1[N+](=O)[O-])NNC(=O)Nc1ccc2c(c1)OCO2	none (no result: SR-BI uptake up)
CCC(C)N(C(=O)COC(=O)CNC(=O)c1ccccc1F)C1CCS(=O)(=O)C1 (centres undefined)	none
CN1CCSc2ccc(C(=O)Nc3ccc(Cl)cc3)cc21	GAA850 FXN act 7.8, AHR act 215.1 (no result: SR-BI DiI inh, SR-BI uptake up) | AHR act confirm 135.3 | PXR counter 70.2 | GAA30 counter 120.0 | GAA850 confirm 45.4

From PubChem BioAssay
